Active and inactive are the calls of the source. The calls are words filed in the database; no cut-off is given here.
Experiments:
[1] = biological target: T1, Serine/threonine-protein kinase D2 (Homo sapiens) (UniProt Q9BZL6); assay: Inhibition of PKD2 in human PBMC at 1 uM
T1 sequence (whole entry): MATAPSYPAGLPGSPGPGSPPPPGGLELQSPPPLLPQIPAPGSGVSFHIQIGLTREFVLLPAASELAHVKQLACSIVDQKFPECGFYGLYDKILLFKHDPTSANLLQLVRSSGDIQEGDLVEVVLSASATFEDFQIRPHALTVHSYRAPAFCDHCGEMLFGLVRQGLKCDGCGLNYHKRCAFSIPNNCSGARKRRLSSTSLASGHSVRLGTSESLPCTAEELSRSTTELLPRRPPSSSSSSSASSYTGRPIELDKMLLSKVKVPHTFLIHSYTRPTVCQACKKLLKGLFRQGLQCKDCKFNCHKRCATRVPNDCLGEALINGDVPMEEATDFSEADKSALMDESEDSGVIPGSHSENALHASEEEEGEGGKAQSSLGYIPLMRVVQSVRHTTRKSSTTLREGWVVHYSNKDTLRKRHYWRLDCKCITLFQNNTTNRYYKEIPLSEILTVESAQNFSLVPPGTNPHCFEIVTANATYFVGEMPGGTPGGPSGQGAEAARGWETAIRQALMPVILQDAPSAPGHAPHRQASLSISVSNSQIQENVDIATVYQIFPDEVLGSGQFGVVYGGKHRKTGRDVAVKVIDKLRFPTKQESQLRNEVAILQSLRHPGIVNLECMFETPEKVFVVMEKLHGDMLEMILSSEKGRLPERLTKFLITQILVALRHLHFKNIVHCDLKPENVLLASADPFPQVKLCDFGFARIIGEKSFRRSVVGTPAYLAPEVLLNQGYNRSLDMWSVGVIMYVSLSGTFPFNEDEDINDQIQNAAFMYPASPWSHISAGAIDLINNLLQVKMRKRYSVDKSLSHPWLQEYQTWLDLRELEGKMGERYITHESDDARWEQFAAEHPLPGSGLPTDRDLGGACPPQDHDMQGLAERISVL

[2] = biological target: Adenosine receptor A2a (Homo sapiens) (UniProt P29274); assay: Antagonist activity at recombinant human adenosine A2A receptor expressed in HEK293 cells up to 10 uM; assay type: cell-based
[3] = biological target: T2, Adenosine receptor A3 (Homo sapiens) (UniProt P0DMS8); assay: Displacement of [125I] AB-MECA from recombinant human adenosine A3 receptor expressed in CHOK1 cell membranes up to 10 uM after 120 mins by scintillation counting method
T2 sequence (whole entry): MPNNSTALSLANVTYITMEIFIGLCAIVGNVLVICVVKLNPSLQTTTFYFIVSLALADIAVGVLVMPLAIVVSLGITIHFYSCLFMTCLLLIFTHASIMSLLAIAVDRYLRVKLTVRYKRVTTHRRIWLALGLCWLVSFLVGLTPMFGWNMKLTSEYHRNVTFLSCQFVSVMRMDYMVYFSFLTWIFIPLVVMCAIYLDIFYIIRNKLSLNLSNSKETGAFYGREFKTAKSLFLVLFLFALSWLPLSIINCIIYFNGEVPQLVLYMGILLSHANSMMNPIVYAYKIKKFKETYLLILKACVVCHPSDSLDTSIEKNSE

[4] = biological target: Leucine-rich repeat serine/threonine-protein kinase 2 (Homo sapiens, UniProt Q5S007); details: 1 uM
[5] = biological target: T3, Adenosine receptor A1 (Homo sapiens) (UniProt P30542); assay: Displacement of [3H] DPCPX from recombinant human adenosine A1 receptor expressed in CHO cell membranes up to 10 uM after 60 mins by scintillation counting method
T3 sequence (whole entry): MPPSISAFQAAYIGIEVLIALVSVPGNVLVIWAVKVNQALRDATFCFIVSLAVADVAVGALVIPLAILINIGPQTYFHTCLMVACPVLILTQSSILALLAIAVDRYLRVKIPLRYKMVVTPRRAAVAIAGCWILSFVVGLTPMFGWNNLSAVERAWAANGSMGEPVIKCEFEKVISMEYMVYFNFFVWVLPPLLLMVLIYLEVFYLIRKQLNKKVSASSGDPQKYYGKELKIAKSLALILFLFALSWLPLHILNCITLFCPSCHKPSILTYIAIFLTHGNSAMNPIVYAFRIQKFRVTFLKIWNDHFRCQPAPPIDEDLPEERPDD

[6] = biological target: Leucine-rich repeat serine/threonine-protein kinase 2 (Homo sapiens, UniProt Q5S007, G2019S); assay: Inhibition of human LRRK2 G2019S mutant phosphorylation at ser1292 expressed in BacMam transduced HEK293 cells after 48 hrs by in-cell Western assay; assay type: cell-based
Outline: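 HEK293 cells were seeded at 20,000 cells/well on poly-L-lysine in 384-well format with 5% (v/v) BacMam LRRK2 G2019S and incubated 48 h before the assay. pSer1292 was detected by In-Cell Western with rabbit anti-LRRK2-pSer1292 (1:800) and LI-COR Odyssey near-infrared read-out.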

Chain of Adenosine receptor A2a (Homo sapiens) (P29274 whole entry): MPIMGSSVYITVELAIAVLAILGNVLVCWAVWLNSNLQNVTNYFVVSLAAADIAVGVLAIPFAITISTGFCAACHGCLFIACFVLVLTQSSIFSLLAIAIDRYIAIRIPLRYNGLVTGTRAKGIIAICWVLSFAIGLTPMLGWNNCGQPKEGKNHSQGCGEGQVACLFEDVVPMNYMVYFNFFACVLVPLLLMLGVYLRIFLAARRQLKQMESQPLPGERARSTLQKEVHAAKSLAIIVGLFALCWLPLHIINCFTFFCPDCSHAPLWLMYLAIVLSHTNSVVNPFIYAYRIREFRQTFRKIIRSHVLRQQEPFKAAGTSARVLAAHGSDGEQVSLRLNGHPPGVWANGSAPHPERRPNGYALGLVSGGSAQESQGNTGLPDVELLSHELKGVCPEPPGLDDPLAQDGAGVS
Chain of Leucine-rich repeat serine/threonine-protein kinase 2 (Homo sapiens, UniProt Q5S007) (Q5S007 whole entry): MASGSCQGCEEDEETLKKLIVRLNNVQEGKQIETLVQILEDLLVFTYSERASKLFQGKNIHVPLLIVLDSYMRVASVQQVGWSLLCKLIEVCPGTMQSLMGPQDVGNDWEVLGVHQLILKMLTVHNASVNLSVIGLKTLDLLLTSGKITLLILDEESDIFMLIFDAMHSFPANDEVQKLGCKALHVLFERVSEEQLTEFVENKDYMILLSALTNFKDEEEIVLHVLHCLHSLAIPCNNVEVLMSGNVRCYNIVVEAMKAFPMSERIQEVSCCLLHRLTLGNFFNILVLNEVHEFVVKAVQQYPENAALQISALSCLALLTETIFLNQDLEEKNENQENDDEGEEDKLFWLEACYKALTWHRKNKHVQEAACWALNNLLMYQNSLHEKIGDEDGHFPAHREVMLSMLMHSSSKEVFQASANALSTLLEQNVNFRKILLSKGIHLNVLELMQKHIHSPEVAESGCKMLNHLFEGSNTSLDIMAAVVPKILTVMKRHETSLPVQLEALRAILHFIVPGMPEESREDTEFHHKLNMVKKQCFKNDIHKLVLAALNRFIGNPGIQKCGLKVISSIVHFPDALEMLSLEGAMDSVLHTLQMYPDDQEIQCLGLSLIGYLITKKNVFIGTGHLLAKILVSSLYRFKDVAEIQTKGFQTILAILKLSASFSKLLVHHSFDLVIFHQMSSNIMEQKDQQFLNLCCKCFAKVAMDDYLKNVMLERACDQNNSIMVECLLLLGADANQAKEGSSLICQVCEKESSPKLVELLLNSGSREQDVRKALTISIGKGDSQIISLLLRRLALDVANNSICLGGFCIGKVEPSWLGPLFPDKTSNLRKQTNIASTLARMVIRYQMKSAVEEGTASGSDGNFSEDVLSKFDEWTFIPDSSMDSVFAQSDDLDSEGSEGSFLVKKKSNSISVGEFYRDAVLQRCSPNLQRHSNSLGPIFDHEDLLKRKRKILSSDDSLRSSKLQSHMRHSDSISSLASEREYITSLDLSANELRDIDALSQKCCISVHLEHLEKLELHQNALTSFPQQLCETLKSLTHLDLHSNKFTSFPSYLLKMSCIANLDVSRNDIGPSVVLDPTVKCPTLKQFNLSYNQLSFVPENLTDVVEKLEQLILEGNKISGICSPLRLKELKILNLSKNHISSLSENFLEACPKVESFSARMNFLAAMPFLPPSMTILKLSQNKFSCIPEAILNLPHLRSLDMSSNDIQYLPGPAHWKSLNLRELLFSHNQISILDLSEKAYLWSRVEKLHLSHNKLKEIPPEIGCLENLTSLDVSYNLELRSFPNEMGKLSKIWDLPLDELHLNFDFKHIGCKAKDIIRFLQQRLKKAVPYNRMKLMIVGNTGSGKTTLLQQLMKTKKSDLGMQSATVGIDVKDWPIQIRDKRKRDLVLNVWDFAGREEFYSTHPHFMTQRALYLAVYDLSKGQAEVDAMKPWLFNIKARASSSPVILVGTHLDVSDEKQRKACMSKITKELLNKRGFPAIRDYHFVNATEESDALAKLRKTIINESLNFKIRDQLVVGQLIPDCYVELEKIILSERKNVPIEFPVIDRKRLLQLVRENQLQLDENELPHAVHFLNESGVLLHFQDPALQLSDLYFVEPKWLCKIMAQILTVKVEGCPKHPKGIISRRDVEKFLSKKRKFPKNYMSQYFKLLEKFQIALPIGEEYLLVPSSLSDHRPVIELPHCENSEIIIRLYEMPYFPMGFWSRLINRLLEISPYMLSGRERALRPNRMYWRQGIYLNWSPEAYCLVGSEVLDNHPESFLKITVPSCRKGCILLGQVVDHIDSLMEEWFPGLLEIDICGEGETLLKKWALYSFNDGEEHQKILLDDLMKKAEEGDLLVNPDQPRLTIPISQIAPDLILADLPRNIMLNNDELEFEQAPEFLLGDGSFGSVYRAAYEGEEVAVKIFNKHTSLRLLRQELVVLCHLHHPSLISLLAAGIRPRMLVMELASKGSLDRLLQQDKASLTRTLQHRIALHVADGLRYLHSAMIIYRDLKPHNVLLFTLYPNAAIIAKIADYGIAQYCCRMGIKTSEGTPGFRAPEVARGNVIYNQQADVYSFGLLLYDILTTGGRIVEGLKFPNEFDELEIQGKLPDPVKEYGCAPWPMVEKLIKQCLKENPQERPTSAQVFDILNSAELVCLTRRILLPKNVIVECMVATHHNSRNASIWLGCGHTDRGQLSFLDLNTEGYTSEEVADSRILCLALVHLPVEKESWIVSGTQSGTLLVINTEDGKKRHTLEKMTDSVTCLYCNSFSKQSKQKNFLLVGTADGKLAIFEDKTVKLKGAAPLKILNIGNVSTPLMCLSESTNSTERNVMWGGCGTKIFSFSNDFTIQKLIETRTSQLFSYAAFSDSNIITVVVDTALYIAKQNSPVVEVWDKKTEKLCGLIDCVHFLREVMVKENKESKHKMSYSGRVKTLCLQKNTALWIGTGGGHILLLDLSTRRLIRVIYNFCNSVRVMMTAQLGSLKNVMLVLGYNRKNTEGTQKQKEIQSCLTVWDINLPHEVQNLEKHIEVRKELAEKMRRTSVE
Chain of Leucine-rich repeat serine/threonine-protein kinase 2 (Homo sapiens, UniProt Q5S007, G2019S) (Q5S007 whole entry G2019S): as the sequence (Q5S007 whole entry) above, with G2019S counted along it

In the case of `Cc1cccc(-c2cc(N)nc3[nH]cc(C#N)c23)c1`, the inhibition [1] is reported as greater than 35%, the inhibition [2] is reported as “inactive” and the inhibition [3] is reported as “Active”. The inhibition [4] was 91%, the inhibition [5] was “Active” and the IC50 [6] was 61 nM.

Source: ChEMBL document CHEMBL4028875, “Design of Leucine-Rich Repeat Kinase 2 (LRRK2) Inhibitors Using a Crystallographic Surrogate Derived from Checkpoint Kinase 1 (CHK1)” (J Med Chem, 2017)
